In ChEMBL document CHEMBL3244139, “Antiarrhythmic activity of p-hydroxy-N-(2-diethylaminoethyl) benzamide (the p-hydroxy isostere of procainamide) in dogs and mice” (J Med Chem, 1977):
One block for each molecule: values may come before it. Active and inactive are the calls of the source. The rule behind the calls is not given here.

How the values were obtained:
Canis familiaris [1] = experiment: Antiarrhythmic activity in aconitine-induced mongrel dog arrhythmic model assessed as decrease in ventricular rate rate measured at end of infusion at 50 +/- 24 mg/kg, iv (reference value: 205 +/- 65 BPM); format: functional, Canis lupus familiaris, Heart
[2] = Stability in human plasma assessed as hydrolysis at 20 ug/ml after 5 mins at room temperature; format: ADME, cell-free; conditions: read-out: Drug degradation
Procedure, shortened: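 Ester at 20 µg/ml held in fresh human plasma for 5 min at room temperature. Comparison conditions: plasma plus 10^-5 M physostigmine, and saline. Standards extracted and measured by TLC densitometry.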

Canis familiaris [3] = experiment: Antiarrhythmic activity in aconitine-induced mongrel dog arrhythmic model assessed as atrial rate measured at end of infusion at 50 +/- 24 mg/kg, iv; format: functional, Canis lupus familiaris, Heart
Plasma [4] = experiment: Plasma concentration in mongrel dog at 50 +/- 24 mg/kg, iv; format: ADME, organism-based, Canis lupus familiaris; parameters: route intravenous; conditions: in vivo
Procedure, shortened: (§1)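 Plasma withdrawn from each aconitine-treated dog when iv infusion was discontinued; drug measured by TLC densitometry.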

Canis familiaris [5] = experiment: Antiarrhythmic activity in aconitine-induced mongrel dog arrhythmic model assessed as atrial rate at 50 +/- 24 mg/kg, iv after 20 +/- 3 mins from end of infusion; format: functional, Canis lupus familiaris, Heart
Plasma [6] = experiment: Drug metabolism in mongrel dog assessed as ester of p-acetoxy-N-(2-diethylaminoethyl)benzamide level in plasma; format: ADME, cell-free, Canis lupus familiaris
Procedure, shortened: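 Dog plasma taken at end of infusion was extracted as for the phenol but without internal standard. Spotted on silica gel F254 TLC, developed with acetone-methanol (1:1), and quantified by densitometry.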

Canis familiaris [7] = experiment: Antiarrhythmic activity in aconitine-induced mongrel dog arrhythmic model assessed as mean arterial blood pressure measured at end of infusion at 50 +/- 24 mg/kg, iv (reference value: 70 +/- 8 mmHg); format: functional, Canis lupus familiaris, Artery
Canis familiaris [8] = experiment: Antiarrhythmic activity in aconitine-induced mongrel dog arrhythmic model assessed as decrease in ventricular rate rate at 50 +/- 24 mg/kg, iv after 20 +/- 3 mins from end of infusion (reference value: 205 +/- 65 BPM); format: functional, Canis lupus familiaris, Heart
Mus musculus [9] = experiment: Antiarrhythmic activity in ICR mouse assessed as protection against chloroform-induced ventricular fibrillation at 233 to 240 mg/kg, ip; format: functional; conditions: Heart
Procedure, shortened: (§2)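 ICR male mice, 28-35 days old, average weight 25 g, dosed ip. After 10 min they were placed in a chloroform jar and anesthetized. A mouse counted as protected if no intermittent or continuous ventricular fibrillation appeared before breathing ceased. Definite fibrillation counted as unprotected even if it later changed rhythm. Eight mice per dose.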

Mus musculus [10] = experiment: Antiarrhythmic activity in ICR mouse assessed as protection against chloroform-induced ventricular fibrillation at 100 mg/kg, ip; format: functional, organism-based; parameters: dose 100 mg/kg; conditions: Heart; procedure, shortened: as §2
[11] = Antiarrhythmic activity in mongrel dog Purkinje fiber assessed as action potential at 20 ug/ml (reference value: 128 +/- 3 mV) by Single Cell Potentials/electrophysiological technique; format: functional, Canis lupus familiaris
[12] = Toxicity in ip dosed ICR mouse assessed as acute mortality; format: organism-based; conditions: in vivo
Procedure, shortened: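 Male ICR mice, 28-35 days old (av wt 26 g), in groups of ten per dose level, given drug ip. Deaths recorded at 10, 15, 30, 60, 120 and 210 min after injection to set acute mortality.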

Canis familiaris [13] = experiment: Antiarrhythmic activity in aconitine-induced mongrel dog arrhythmic model assessed as atrial rate at 59 +/- 25 mg/kg, iv after 16 +/- 10 mins from end of infusion; format: functional, Canis lupus familiaris, Heart
[14] = Antiarrhythmic activity in mongrel dog Purkinje fiber assessed as maximum diastolic potential at 5 ug/ml (reference value: -93 +/- 2 mV) by Single Cell Potentials/electrophysiological technique; format: functional, Canis lupus familiaris
Canis familiaris [15] = experiment: Antiarrhythmic activity in aconitine-induced mongrel dog arrhythmic model assessed as atrial rate measured at end of infusion at 59 +/- 25 mg/kg, iv; format: functional, Canis lupus familiaris, Heart
[16] = Antiarrhythmic activity in mongrel dog Purkinje fiber assessed as rate of phase 0 depolarization (dV/dt) at 5 ug/ml by Single Cell Potentials/electrophysiological technique (reference value: 439 +/- 47 V/s); format: functional, Canis lupus familiaris
Plasma [17] = experiment: Drug metabolism in mongrel dog assessed as p-hydroxy-N-(2-diethylaminoethyl)benzamide level in plasma; format: ADME, cell-free, Canis lupus familiaris
Procedure, shortened: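 Dog plasma sampled when infusion ended. Extracted with NaCl and internal standard and run on TLC (benzene/28% ammonia/acetone/dioxane 5:8:80:5). Quantified by reflectance densitometry, 260-nm illumination, as fluorescence quenching. Peak areas read against standard curves, linear over 0.1-0.8 µg per plate.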

Canis familiaris [18] = experiment: Antiarrhythmic activity in aconitine-induced mongrel dog arrhythmic model assessed as decrease in ventricular rate at 59 +/- 25 mg/kg, iv after 16 +/- 10 mins from end of infusion (reference value: 205 +/- 65 BPM); format: functional, Canis lupus familiaris, Heart
[19] = Antiarrhythmic activity in mongrel dog Purkinje fiber assessed as spontaneous intrinsic rate at 5 ug/ml by Single Cell Potentials/electrophysiological technique (reference value: 19 +/- 4 BPM); format: functional, Canis lupus familiaris
Canis familiaris [20] = experiment: Antiarrhythmic activity in aconitine-induced mongrel dog arrhythmic model assessed as decrease in ventricular rate measured at end of infusion at 59 +/- 25 mg/kg, iv (reference value: 205 +/- 65 BPM); format: functional, Canis lupus familiaris, Heart
[21] = Antiarrhythmic activity in mongrel dog Purkinje fiber assessed as 50% repolarization time at 20 ug/ml by Single Cell Potentials/electrophysiological technique (reference value: 236 +/- 9 ms); format: functional, Canis lupus familiaris
[22] = Antiarrhythmic activity in mongrel dog Purkinje fiber assessed as rate of phase 0 depolarization (dV/dt) at 20 ug/ml by Single Cell Potentials/electrophysiological technique (reference value: 478 +/- 67 V/s); format: functional, Canis lupus familiaris
[23] = Antiarrhythmic activity in mongrel dog Purkinje fiber assessed as 90% repolarization time at 5 ug/ml by Single Cell Potentials/electrophysiological technique (reference value: 282 +/- 8 ms); format: functional, Canis lupus familiaris
[24] = Antiarrhythmic activity in mongrel dog Purkinje fiber assessed as 50% repolarization time at 5 ug/ml by Single Cell Potentials/electrophysiological technique (reference value: 200 +/- 6 ms); format: functional, Canis lupus familiaris
[25] = Antiarrhythmic activity in mongrel dog Purkinje fiber assessed as spontaneous intrinsic rate at 20 ug/ml by Single Cell Potentials/electrophysiological technique (reference value: 22 +/- 5 BPM); format: functional, Canis lupus familiaris
Canis familiaris [26] = experiment: Antiarrhythmic activity in aconitine-induced mongrel dog arrhythmic model assessed as mean arterial blood pressure measured at end of infusion at 59 +/- 25 mg/kg, iv (reference value: 70 +/- 8 mmHg); format: functional, Canis lupus familiaris, Artery
[27] = Therapeutic index, ratio of LD50 for ICR mouse assessed as acute mortality to ED50 for protection against chloroform-induced ventricular fibrillation in ICR mouse; format: organism-based, Cardiac ventricle; conditions: in vivo, read-out: Ratio LD50/ED50
Procedure, shortened: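 Male ICR mice, 28-35 days old, dosed ip. For ED50, 8 mice per dose went into a chloroform jar 10 min after dosing and were kept there until breathing stopped; mice with no intermittent or continuous ventricular fibrillation counted as protected. ED50 was derived by Litchfield-Wilcoxon. LD50 came from acute mortality in 10 mice per dose. Index reported as LD50/ED50.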

[28] = Antiarrhythmic activity in mongrel dog Purkinje fiber assessed as 90% repolarization time at 20 ug/ml by Single Cell Potentials/electrophysiological technique (reference value: 302 +/- 12 ms); format: functional, Canis lupus familiaris
Mus musculus [29] = experiment: Antiarrhythmic activity in ip dosed ICR mouse assessed as protection against chloroform-induced ventricular fibrillation; format: functional; conditions: Heart
Procedure, shortened: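 Male ICR mice, 28-35 days, mean 25 g, given drug ip, then after 10 min exposed to chloroform in a jar until breathing stopped. Protection meant no intermittent or continuous ventricular fibrillation at any point. Eight mice per dosage interval.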

[30] = Antiarrhythmic activity in mongrel dog Purkinje fiber assessed as action potential at 5 ug/ml (reference value: 127 +/- 2 mV) by Single Cell Potentials/electrophysiological technique; format: functional, Canis lupus familiaris
Plasma [31] = experiment: Plasma concentration in mongrel dog at 59 +/- 25 mg/kg, iv; format: ADME, organism-based, Canis lupus familiaris; parameters: route intravenous; conditions: in vivo; procedure, shortened: as §1
[32] = Antiarrhythmic activity in mongrel dog Purkinje fiber assessed as maximum diastolic potential at 20 ug/ml (reference value: -93 +/- 2 mV) by Single Cell Potentials/electrophysiological technique; format: functional, Canis lupus familiaris

metabolised at 5 min, 20 ug/ml [2]: 60%
Cp (Plasma [4]): < 0.5 µg/mL
Structure (SMILES): CCN(CC)CCNC(=O)c1ccc(OC(C)=O)cc1.Cl
Activity (Canis familiaris [1]): 173 bpm
Activity (Canis familiaris [3]): 173 bpm
Activity (Canis familiaris [5]): 373 bpm
Drug metabolism (Plasma [6]): < 0.5 µg/mL
Activity (Canis familiaris [7]): 70 mmHg
Activity (Canis familiaris [8]): 183 bpm

Structure (SMILES): CCN(CC)CCNC(=O)c1ccccc1
Activity (Mus musculus [9]): inactive
Activity (Mus musculus [10]): inactive

Structure (SMILES): CCN(CC)CCNC(=O)c1ccc(O)cc1.Cl
Activity [11]: 126 mV
LD50 [12]: 335 mg/kg
Activity (Canis familiaris [13]): 278 bpm
Activity [14]: -95 mV
Activity (Canis familiaris [15]): 210 bpm
Activity [16]: 396 V/s
Drug metabolism (Plasma [17]): 97 µg/mL
Activity (Canis familiaris [18]): 160 bpm
Activity [19]: 20 bpm
Activity (Canis familiaris [20]): 197 bpm
Time [21]: 280 ms
Activity [22]: 423 V/s
Time [23]: 344 ms
Time [24]: 250 ms
Activity [25]: 16 bpm
Activity (Canis familiaris [26]): 64 mmHg
selectivity ratio [27]: 2.1
Time [28]: 381 ms
ED50 (Mus musculus [29]): 157 mg/kg
Activity [30]: 127 mV
Cp (Plasma [31]): 137 µg/mL
Activity [32]: -94 mV
